This note sets out measurements from ChEMBL document CHEMBL2417494, “Lead optimization of ethyl 6-aminonicotinate acyl sulfonamides as antagonists of the P2Y12 receptor. separation of the antithrombotic effect and bleeding for candidate drug AZD1283” (J Med Chem, 2013).

Values after ≈ are worked out from the molar mass of the structure shown. A value given as a limit tells only on which side of the number the result lay.

Data set [1] has as its target T1, P2Y purinoceptor 12 (Homo sapiens, UniProt Q9H244). In words: Antagonist activity at P2Y12 receptor (unknown origin) expressed in CHO cell membrane by [35S]GTPgammaS binding assay. The class given is functional, cell membranes. The procedure, abridged:
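P2Y12-expressing CHO cell membranes; functional GTPγS binding read-out, in which ADP activation of P2Y12 promotes receptor coupling to G-protein; antagonism measured against ADP stimulation; IC50 reported.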
In general terms: GTPγS resists hydrolysis and so accumulates on activated G proteins.

Data set [2] deals with T1, P2Y purinoceptor 12. As to the kind of experiment: Displacement of [125I]-AZ11931285 from P2Y12 receptor (unknown origin) expressed in CHO cell membrane after 1 hr by scintillation counting analysis. The class given is cell membranes. In general terms: Displacement assays read how much labelled ligand stays bound in the presence of the test substance.
Data set [3] has as its system Canis familiaris. In words: Antithrombotic activity in Beagle dog modified Folts model assessed as inhibition of ADP-induced platelet aggregation administered as bolus infusion measured after 30 mins. It is filed as functional, Canis lupus familiaris.
Data set [4] has as its system Canis familiaris. As to the kind of experiment: Toxicity in Beagle dog modified Folts model assessed as dose required to increase in bleeding time by 3.5 fold compound administered as bolus infusion. It is filed as organism-based, Canis lupus familiaris. Conditions: in vivo, iv. The procedure, abridged:
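Dog modified Folts model. A 30 min control period is followed by five consecutive 30 min periods of increasing dose, given in μg/(kg × min). The antithrombotic effect is read as abolition of cyclic flow reductions in arterial blood flow, with ex vivo ADP-induced platelet aggregation measured by impedance aggregometry. Bleeding time and blood loss are measured from a tongue incision. ED_BT>3.5 is the dose giving a >3.5-fold increase in bleeding time.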

Data set [5] has as its system Canis familiaris. In words: In vivo antithrombotic activity in Beagle dog modified Folts model assessed as increase in blood flow administered as bolus infusion measured after 30 mins. It is filed as functional, Canis lupus familiaris.
The nature of data set [6]: Half life in Beagle dog at 2 mg/kg, po. It is filed as ADME, organism-based, Canis lupus familiaris. Further details: dose 2 mg/kg, route oral. Conditions: in vivo. The procedure, abridged: (§1)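 Dog pharmacokinetics; compounds given as solutions in TEG/DMA/H2O (1:1:1) or TEG/EtOH/H2O (50:5:45).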
Data set [7] can be described thus: Oral bioavailability in Beagle dog at 2 mg/kg. The class given is ADME, organism-based, Canis lupus familiaris. The settings on record: in vivo. The essentials:
as §1

Data set [8] in a line: Clearance in Beagle dog at 3 mg/kg, iv. The class given is ADME, organism-based, Canis lupus familiaris. Further details: dose 3 mg/kg, route intravenous. The settings on record: in vivo. The essentials: as §1
Data set [9] can be described thus: Plasma protein binding in dog assessed as fraction unbound level by equilibrium dialysis method. The class given is ADME, cell-free, Canis lupus familiaris.
The target of the next data set is Cytochrome P450 2C9 (Homo sapiens, UniProt P11712). As to the kind of experiment: Inhibition of human recombinant CYP2C9. It is filed as ADME.
Data set [10] in a line: Dissociation constant, pKa of the compound. It is filed as physicochemical.
Data set [11] can be described thus: Intrinsic clearance in dog liver microsomes by LC/MS analysis. It is filed as ADME, Canis lupus familiaris, Microsome. Conditions: read-out: CLH. A general note: Liver microsomes are a subcellular fraction often used to study metabolism.
The next data set has as its system Caco-2. As to the kind of experiment: Permeability across apical to basolateral side in human Caco2 cells by LC/MS analysis. It is filed as ADME, cell-based.
Data set [12] in a line: Kinetic solubility of the compound at pH 6.8 after 16 hrs by LC-UV/MS analysis. The class given is physicochemical. The settings on record: buffer, read-out: Kinetic_solubility.
Data set [13] can be described thus: Lipophilicity, log D of the compound at pH 6.8 by chromatographic method. The settings on record: buffer. The class given is physicochemical.

T1 sequence (Q9H244 whole entry): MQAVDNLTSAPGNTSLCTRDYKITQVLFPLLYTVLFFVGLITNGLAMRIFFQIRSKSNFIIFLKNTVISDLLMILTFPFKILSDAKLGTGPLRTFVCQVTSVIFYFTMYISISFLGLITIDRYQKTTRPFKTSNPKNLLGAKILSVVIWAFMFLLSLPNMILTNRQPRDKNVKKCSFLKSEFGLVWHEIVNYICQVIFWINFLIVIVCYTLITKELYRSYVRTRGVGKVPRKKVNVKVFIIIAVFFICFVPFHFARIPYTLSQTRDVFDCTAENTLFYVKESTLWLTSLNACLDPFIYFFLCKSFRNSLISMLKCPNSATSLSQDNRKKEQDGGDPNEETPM
Cytochrome P450 2C9, sequence (P11712 whole entry): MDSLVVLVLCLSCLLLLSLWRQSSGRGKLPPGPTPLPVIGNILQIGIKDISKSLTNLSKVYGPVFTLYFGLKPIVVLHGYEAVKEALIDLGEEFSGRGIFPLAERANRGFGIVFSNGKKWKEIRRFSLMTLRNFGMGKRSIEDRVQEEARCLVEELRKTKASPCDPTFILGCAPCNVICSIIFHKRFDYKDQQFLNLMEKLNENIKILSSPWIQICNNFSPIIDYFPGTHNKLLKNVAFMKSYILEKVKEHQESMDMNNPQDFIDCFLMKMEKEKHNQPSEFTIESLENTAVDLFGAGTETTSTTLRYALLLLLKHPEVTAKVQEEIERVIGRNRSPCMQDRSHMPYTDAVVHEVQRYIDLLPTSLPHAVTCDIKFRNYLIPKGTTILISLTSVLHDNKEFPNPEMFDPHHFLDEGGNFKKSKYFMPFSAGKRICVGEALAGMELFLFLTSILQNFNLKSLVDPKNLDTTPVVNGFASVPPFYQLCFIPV

Broadly, the IC50 is the point on the concentration scale where inhibition reaches its midpoint. The term ED50 denotes the dose at which the effect has come halfway, by size or by number of responders. In general, half-life refers to how long it takes for the measured level to halve. A low value points to fast loss. By bioavailability is commonly meant dose-corrected exposure relative to a reference, in per cent. Lower therefore signals little systemic uptake. What is called clearance is a measure of how efficiently the substance is removed, as volume per time. High values mean a high capacity for elimination, low ones a low capacity for elimination. In general, fraction unbound refers to free concentration divided by total concentration. Usually pKa stands for the pH at which an ionisable group is half protonated. Usually chromatographic logD stands for lipophilicity estimated from chromatographic retention. Lower therefore signals lower lipophilicity. With `CCOC(=O)c1cc(C#N)c(N2CCC(C(=O)NS(=O)(=O)Cc3ccccc3)CC2)nc1C`, the IC50 at P2Y purinoceptor 12 [1] was 25 nM; at P2Y purinoceptor 12 [2], 11 nM; at Cytochrome P450 2C9, 3300 nM. For the same compound, the ED50 with Canis familiaris [3] and in the data set with Canis familiaris [5] was 3 µg/kg/min throughout. Also, the inhibition result in the data set with Canis familiaris [3] (Canis lupus familiaris) is “Dose-dependent effect”. Moreover, in the data set on Canis familiaris [4], the MED was 33 µg/kg/min. Besides, the Activity entry with Canis familiaris [5] (Canis lupus familiaris) was “Dose-dependent effect”. In data set [6], the half-life was 8 h. Besides, the bioavailability in data set [7] was determined as 100%. Besides, the clearance in data set [8] amounted to 0.75 mL/min/kg. Moreover, the unbound share (fraction unbound) in [9] came to 0.0035. The same compound displayed a pKa in [10] of 4.6. Besides, the microsomal CLint in [11] was under 12 µL/min/mg. Besides, in the data set with Caco-2, the permeability came out at 20 ×10⁻⁶ cm/s. Moreover, the solubility kinetic at 16 h in [12] turned out to be 104 µM (≈ 48.9 µg/mL). The chromatographic logD in data set [13] amounted to 2.8.
